Measured values published in ChEMBL document CHEMBL4819156, “Synthesis of novel 1H-Pyrazolo[3,4-b]pyridine derivatives as DYRK 1A/1B inhibitors” (Bioorg Med Chem Lett, 2021).
Activity calls are given as the source filed them. The rule behind the calls is not given here.

Assays:
[1] = target: Dual specificity tyrosine-phosphorylation-regulated kinase 1B (Homo sapiens, UniProt Q9Y463); test: Inhibition of DYRK1B (unknown origin)
[2] = target: Dual specificity tyrosine-phosphorylation-regulated kinase 1A (Homo sapiens, UniProt Q13627); test: Inhibition of DYRK1A (unknown origin)
SW480 [3] = test: Anticancer activity against human SW480 cells assessed decrease in viable cells at 5 uM measured after 10 days by calcein AM staining based 3D spheroid assay; format: functional, cell-based; settings: time 10.0 day
Summary of the method: (§1)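 3D spheroids grown in poly-HEMA-coated U-bottom wells. Compound added at days 3, 5 and 7. Cells were stained with Hoechst33342 for nuclei, calcein AM for live cells and ethidium homodimer-1 for dead cells. Images were taken on day 10 at 50×.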

LoVo = test: Cytotoxicity against human LOVO cells assessed as reduction in cell viability; format: functional, cell-based
SW-620 [4] = test: Anticancer activity against human SW-620 cells assessed decrease in nuclei size at 5 uM measured after 10 days by Hoechst33342 staining based 3D spheroid assay; format: functional, cell-based; settings: time 10.0 day; summary of the method: as §1
RKO = test: Cytotoxicity against human RKO cells assessed as reduction in cell viability; format: functional, cell-based
SW-620 [5] = test: Cytotoxicity against human SW-620 cells assessed as reduction in cell viability; format: functional, cell-based
SW-620 [6] = test: Anticancer activity against human SW-620 cells assessed decrease in viable cells at 5 uM measured after 10 days by calcein AM staining based 3D spheroid assay; format: functional, cell-based; settings: time 10.0 day; summary of the method: as §1
LS174T = test: Cytotoxicity against human LS174T cells assessed as reduction in cell viability; format: functional, cell-based
COLO 205 = test: Cytotoxicity against human COLO205 cells assessed as reduction in cell viability; format: functional, cell-based
SW480 [7] = test: Anticancer activity against human SW480 cells assessed dead cells at 5 uM measured after 10 days by Ethidium Homodimer-1 staining based 3D spheroid assay; format: functional, cell-based; settings: time 10.0 day; summary of the method: as §1
SW480 [8] = test: Cytotoxicity against human SW480 cells assessed as reduction in cell viability; format: functional, cell-based
HCT-15 = test: Cytotoxicity against human HCT15 cells assessed as reduction in cell viability; format: functional, cell-based
DLD-1 [9] = test: Induction of autophagic cell death in human DLD-1 cells assessed as multi-vesicle formation; format: functional, cell-based
HCT-116 [10] = test: Induction of autophagic cell death in human HCT-116 cells assessed as multi-vesicle formation; format: functional, cell-based
DLD-1 [11] = test: Cytotoxicity against human DLD-1cells assessed as reduction in cell viability; format: functional, cell-based
HT-29 = test: Cytotoxicity against human HT29 cells assessed as reduction in cell viability; format: functional, cell-based
Colon cancer cell line = test: Cytotoxicity against patient-derived human colon cancer organoids assessed as reduction of crypt size and disruption of intact organoid structure at 10 uM measured after 5 days by Celltiter-glo luminescent assay relative to control; format: functional, cell-based; settings: time 5.0 day
HCT-116 [12] = test: Cytotoxicity against human HCT116 cells assessed as reduction in cell viability; format: functional, cell-based
SW-620 [13] = test: Anticancer activity against human SW-620 cells assessed dead cells at 5 uM measured after 10 days by Ethidium Homodimer-1 staining based 3D spheroid assay; format: functional, cell-based; settings: time 10.0 day; summary of the method: as §1
SW480 [14] = test: Anticancer activity against human SW480 cells assessed decrease in nuclei size at 5 uM measured after 10 days by Hoechst33342 staining based 3D spheroid assay; format: functional, cell-based; settings: time 10.0 day; summary of the method: as §1

Chain of Dual specificity tyrosine-phosphorylation-regulated kinase 1B (Q9Y463 whole entry): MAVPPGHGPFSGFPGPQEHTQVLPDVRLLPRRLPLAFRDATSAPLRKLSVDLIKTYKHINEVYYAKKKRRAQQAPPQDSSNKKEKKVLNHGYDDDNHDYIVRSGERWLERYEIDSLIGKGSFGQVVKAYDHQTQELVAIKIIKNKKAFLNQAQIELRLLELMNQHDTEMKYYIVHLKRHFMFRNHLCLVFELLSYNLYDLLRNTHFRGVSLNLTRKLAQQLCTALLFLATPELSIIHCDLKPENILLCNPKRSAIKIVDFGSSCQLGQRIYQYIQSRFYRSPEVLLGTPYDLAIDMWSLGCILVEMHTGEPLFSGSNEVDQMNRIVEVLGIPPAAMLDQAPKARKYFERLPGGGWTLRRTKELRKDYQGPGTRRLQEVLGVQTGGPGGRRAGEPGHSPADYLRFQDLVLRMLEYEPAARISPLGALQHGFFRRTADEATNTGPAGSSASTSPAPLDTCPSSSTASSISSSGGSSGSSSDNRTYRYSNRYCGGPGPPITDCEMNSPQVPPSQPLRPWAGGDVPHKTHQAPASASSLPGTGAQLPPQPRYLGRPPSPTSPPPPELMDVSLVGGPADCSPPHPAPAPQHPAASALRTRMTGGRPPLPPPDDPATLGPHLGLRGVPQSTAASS

Row | IC50 [1] [nM] | IC50 [2] [nM] | Compound | also measured
1 | 10 |  | NC(=O)Nc1ccc(-c2cnc3[nH]nc(-c4ccc(O)cc4)c3c2)cc1 | 
2 | 87 | 56 | Oc1ccc(-c2n[nH]c3ncc(Br)cc23)cc1 | 
3 | 188 | 365 | COc1ccc(-c2n[nH]c3ncc(Nc4ccccc4)cc23)cc1 | 
4 | 5 |  | CS(=O)(=O)Nc1ccc(-c2cnc3[nH]nc(-c4ccc(O)cc4)c3c2)cc1 | 
5 | 736 |  | Brc1cnc2[nH]nc(-c3ccsc3)c2c1 | 
6 | 3680 | > 5000 | COc1cccc(-c2n[nH]c3ncc(Nc4cccc(OCc5ccccc5)c4)cc23)c1 | 
7 | 39 | 213 | Oc1cccc(-c2cnc3[nH]nc(-c4cccc(O)c4)c3c2)c1 | 
8 | 97 | 75 | COc1ccc(-c2n[nH]c3ncc(-c4ccc(OC)c(OC)c4)cc23)cc1 | 
9 | 568 | 1110 | CC(=O)Nc1ccc(-c2n[nH]c3ncc(Br)cc23)cc1 | 
10 | 635 |  | Nc1cccc(-c2n[nH]c3ncc(Br)cc23)c1 | 
11 | 191 | 950 | COc1cccc(-c2n[nH]c3ncc(Nc4cccc(O)c4)cc23)c1 | 
12 | 6 | 5 | Oc1ccc(-c2cnc3[nH]nc(-c4ccc(O)cc4)c3c2)cc1 | 
13 | > 5000 | > 5000 | c1ccc(-c2cnc3[nH]nc(-c4ccccc4)c3c2)cc1 | 
14 | 575 | 2820 | COc1cccc(-c2n[nH]c3ncc(Nc4ccccc4)cc23)c1 | 
15 | 7 | 8 | COc1ccc(-c2n[nH]c3ncc(-c4ccc(NC(C)=O)cc4)cc23)cc1 | 
16 | 13 |  | CC(=O)Nc1ccc(-c2cnc3[nH]nc(-c4ccc(O)cc4)c3c2)cc1 | 
17 | > 5000 |  | O=[N+]([O-])c1cccc(-c2n[nH]c3ncc(Br)cc23)c1 | 
18 | 257 | 638 | CC(=O)Nc1cccc(-c2n[nH]c3ncc(Br)cc23)c1 | 
19 | 15 |  | COc1ncc(-c2n[nH]c3ncc(-c4ccc(O)c(O)c4)cc23)cn1 | 

Row | IC50 [1] [nM] | IC50 [2] [nM] | Compound | also measured
20 | 287 | 632 | COc1ccc(-c2cnc3[nH]nc(-c4cccc(NC(C)=O)c4)c3c2)cc1OC | 
21 | 31 | 33 | COc1ccc(-c2n[nH]c3ncc(Nc4cccc(O)c4)cc23)cc1 | 
22 | 1050 |  | O=C(O)c1ccc(-c2n[nH]c3ncc(Br)cc23)cc1 | 
23 | 4040 | 92 | Brc1cnc2[nH]nc(-c3cncnc3)c2c1 | 
24 | 1270 | 3550 | COc1ccc(-c2n[nH]c3ncc(Nc4cc(C(F)(F)F)cc(C(F)(F)F)c4)cc23)cc1 | 
25 | 167 | 299 | COc1ncc(-c2n[nH]c3ncc(-c4ccc(OC)c(OC)c4)cc23)cn1 | 
26 |  |  | Oc1ccc(-c2n[nH]c3ncc(-c4ccc(O)c(O)c4)cc23)cc1 | Activity (SW480 [3]): Active; IC50 (LoVo): 19100 nM; Activity (SW-620 [4]): Active; IC50 (RKO): 1100 nM; IC50 (SW-620 [5]): 3970 nM; Activity (SW-620 [6]): Active; IC50 (LS174T): 37500 nM; IC50 (COLO 205): 6220 nM; Activity (SW480 [7]): Active; IC50 (SW480 [8]): 4130 nM; IC50 (HCT-15): 20100 nM; Activity (DLD-1 [9]): Active; Activity (HCT-116 [10]): Active; IC50 (DLD-1 [11]): 2450 nM; IC50 (HT-29): 10900 nM; Activity (Colon cancer cell line): Active; IC50 (HCT-116 [12]): 1570 nM; Activity (SW-620 [13]): Active; Activity (SW480 [14]): Active
27 | 141 |  | COc1ncc(-c2n[nH]c3ncc(Br)cc23)cn1 | 
28 | > 5000 |  | O=[N+]([O-])c1ccc(-c2n[nH]c3ncc(Br)cc23)cc1 | 
29 | 54 |  | COc1ccc(-c2n[nH]c3ncc(Br)cc23)cc1 | 
30 | 29 | 24 | CC(=O)Nc1cccc(-c2n[nH]c3ncc(-c4ccc(O)c(O)c4)cc23)c1 | 
31 | 2 |  | COc1ccc(-c2n[nH]c3ncc(-c4ccc(NC(N)=O)cc4)cc23)cc1 | 
32 | 615 |  | Brc1cnc2[nH]nc(-c3ccc4cc[nH]c4c3)c2c1 | 
33 | 121 |  | Brc1cnc2[nH]nc(-c3cnn(Cc4ccccc4)c3)c2c1 | 
34 | 2040 |  | Brc1cnc2[nH]nc(-c3ccccc3)c2c1 | 
35 | 309 | 309 | COc1ccc(-c2n[nH]c3ncc(Nc4cccc(OCc5ccccc5)c4)cc23)cc1 | 
36 | > 5000 |  | COc1cccc(-c2n[nH]c3ncc(Br)cc23)c1 | 
37 | 56 | 44 | Oc1ccc(-c2cnc3[nH]nc(-c4ccccc4)c3c2)cc1 | 
